Experimental data of several laboratories.
Lines come from different studies, so protocols differ.

CS(=O)(=O)CCNCc1ccc(-c2ccc3ncnc(Nc4ccc(OCc5cccc(F)c5)c(Cl)c4)c3c2)o1 gave an AUC(0-t) of 234000 ng·h/mL (nude mouse; plasma; oral; 200 mg/kg; single dose).
For COc1ccc2nccc(N3CCc4c(cc(Cn5ccnc5)cc4-c4cn(C)nc4C(F)(F)F)C3=O)c2c1, the AUC(0-t) was 2080 ng·h/mL (male CD-1 mouse; plasma; oral; 10 mg/kg).
The AUC(0-t) of COc1ccc(C(O)COc2ccc(-c3csc(-c4ccc(OCC(O)c5ccc(OC)c(OC)c5)cc4)n3)cc2)cc1OC (stereo not shown) is reported as 4700 ng·h/mL (C57BL/6 mouse; plasma; intravenous; 3 mg/kg).
With Cc1c(C(=O)NN2CCCCC2)nc(-c2ccc(Cl)cc2Cl)n1-c1ccc(OS(=O)(=O)CCC(F)(F)F)cc1 the AUC(0-t) was 6.3 µM·h (mouse; plasma; oral; 20 µmol/kg; single dose).
The AUC(0-t) of CCc1ccc(Cc2cc([C@@H]3O[C@H](CO)[C@@H](O)[C@H](O)[C@H]3O)cc3c2CCC3)cc1 is reported as 1440 ng·h/mL (male C57BL/6 mouse; plasma; intravenous; 1 mg/kg).
With Cc1nc(-c2cnc(NC(C)C)n(C)c2=O)ccc1Oc1ccnc(-c2cnn(C)c2)c1 the AUC(0-t) was 29000 ng·h/mL (female mouse; plasma; oral; 3.75 mg/kg; single dose).
NS(=O)(=O)c1ccc(-c2cc(Nc3ccc(OC(F)(F)F)cc3)ncn2)cc1 has an AUC(0-t) of 9390 ng·h/mL (male BALB/c mouse; plasma; oral; 20 mg/kg).
The AUC(0-t) of CN1CCN(C2CCN(c3nccc4[nH]c(-c5cc(F)cc(F)c5)nc34)CC2)CC1 is reported as 11.8 µM·h (BALB/c mouse; blood; oral; 20 mg/kg).
With C=CC(=O)N1CC2CC(n3nc(-c4ccc(C(=O)Nc5ccccn5)cc4)c4c(N)ncnc43)CC2C1 (stereo not shown) the AUC(0-t) was 1120 ng·h/mL (SCID mouse; plasma; oral; 5 mg/kg).
CNC(=O)c1cc(OC)cc2c(N3CCc4c(cc(Cn5ccnc5)cc4-c4cn(C)nc4C(F)(F)F)C3=O)ccnc12 gave an AUC(0-t) of 144000 ng·h/mL (male CD-1 mouse; plasma; oral; 50 mg/kg).
CNC(=O)c1cc(Oc2ccc(NC(=O)Nc3ccc(Cl)c(C(F)(F)F)c3)c(F)c2)cc[n+]1[O-] gave an AUC(0-t) of 1930 ng·h/mL (mouse; plasma; oral; 10 mg/kg; single dose).
CN1CCC[C@H](CN2c3ccccc3Sc3ccccc32)C1.Cl gave an AUC(0-t) of 6920 ng·h/mL (mouse; plasma; intraperitoneal; 32 mg/kg; single dose).
CN1CCN(CC2CCN(c3cncc4[nH]c(-c5cc(F)cc(F)c5)nc34)CC2)CC1 has an AUC(0-t) of 0.967 µM·h (mouse; blood; intravenous; 2 mg/kg).
With Cc1ccc2cncc(N3CCc4c(cc(Cn5ccnc5)cc4-c4cn(C)nc4C(F)(F)F)C3=O)c2c1 the AUC(0-t) was 36300 ng·h/mL (male CD-1 mouse; plasma; oral; 50 mg/kg).
COc1nc(-c2cc(C)c(N[C@@H](C)c3ccc(F)cc3)nn2)ccc1-n1cnc(C)c1 gave an AUC(0-t) of 4020 ng·h/mL (male CD-1 mouse; plasma; intravenous; 1 mg/kg; single dose).
The AUC(0-t) of CC=Cc1ccc(O)c(OC)c1 is reported as 9980 ng·h/mL (mouse; plasma; intranasal; 100 mg/kg).
For CC[C@H](C)[C@@H]1NC(=O)[C@@](C)(NC(=O)[C@H](CCCNC(=N)N)NC(=O)[C@H](CC(C)C)NC(=O)[C@@H](NC(=O)[C@H](CCC(N)=O)NC(=O)[C@H](CC(C)C)NC(C)=O)[C@@H](C)O)CCCC=CCCC[C@@](C)(C(=O)N[C@@H](CC(C)C)C(=O)N[C@@H](Cc2ccc3ccccc3c2)C(N)=O)NC(=O)[C@H](CCCNC(=N)N)NC(=O)[C@H](CCC(N)=O)NC1=O, the AUC(0-t) was 260000 ng·h/mL (male BALB/c mouse; plasma; intravenous; 15 mg/kg).
With CN1CCN(c2nccc3nc(-c4ccc(F)c(F)c4)[nH]c23)CC1 the AUC(0-t) was 3.58 µM·h (mouse; blood; intravenous; 2 mg/kg).
With C[C@H]1[C@@H](O)O[C@@H]2O[C@@]3(C)CC[C@H]4[C@H](C)CC[C@@H]1[C@@]24OO3 the AUC(0-t) was 382 ng·h/mL (female SCID mouse; plasma; oral; 60 mg/kg).
